In experiment [1] the test system is Influenza A virus. Nature of the experiment: Antiviral activity against influenza A virus Hong Kong/8/1968(H3N2) infected in HEK293T cells assessed as inhibition of viral replicon activity incubated for 30 hrs by dual-Glo luciferase assay. The settings on record: HEK-293T. It counts as functional, organism-based. The gist of the method:
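HEK293T cells (2.5 × 10^4/well) transfected with plasmids for NP, PB1, PB2, PA plus p0LN-S-Luc firefly and pRL-SV40 Renilla reporters; serially diluted compound added 6 h post-transfection, luciferase read after 30 h by Dual-Glo. Activity = firefly/Renilla ratio; % inhibition normalized to positive and negative controls, curve-fitted; three independent measurements.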

Experiment [2] has as its system Influenza A virus. The settings on record: A/Puerto Rico/8/1934(H1N1), 0.1 to 1000 uM.
Experiment [3] relates to Influenza A virus. Nature of the experiment: Binding affinity to influenza A virus hemagglutinin 2 synthetic peptide N66 at 75 uM incubated for 30 mins by Coomassie blue R250 staining based native polyacrylamide gel electrophoresis method. The gist of the method:
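Equimolar mix with N66 (150 μM each) in sodium acetate/phosphate/NaCl pH 5.0, 30 min at 30 °C; neutralized with 200 mM Tris pH 8.5, diluted 1:1 in Tris-glycine sample buffer, run on 15% Tris-glycine gel, running buffer pH 8.8 (90 V then 150 V, 2.5 h); Coomassie R250 stain.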

The test system of experiment [4] is Middle East respiratory syndrome-related coronavirus. Nature of the experiment: Binding affinity to MERS-CoV spike protein synthetic peptide HR1P at 75 uM incubated for 30 mins by Coomassie blue R250 staining based native polyacrylamide gel electrophoresis method. In outline: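 Equimolar mix with HR1P (150 μM each) in 10 mM phosphate pH 7.4, 30 min at 25 °C; diluted 1:1 in β-alanine–formic acid sample buffer, run on 15% β-alanine–formic acid gel at pH 3.4 (90 V then 150 V, 2.5 h); Coomassie R250 stain.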

Experiment [5] is described as follows: Inhibition of MERS-CoV spike protein-mediated cell-cell fusion in 293T/MERS/EGPF cells assessed as reduction in cell fusion incubated for 4 hrs by inverted fluorescence microscopy. It counts as cell-based, Middle East respiratory syndrome-related coronavirus. The gist of the method:
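Huh-7 cells expressing DPP4 plated 5 × 10^4/well, 5 h at 37 °C; serially diluted peptide added, then 293T cells carrying MERS-CoV S and EGFP (or EGFP-only control cells), 1 × 10^4/well. After 4 h coculture at 37 °C, fused and unfused effector cells counted by fluorescence microscopy.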

Active and inactive are the calls of the source. No cut-off for these calls is given here. Where a SMILES comes first, the peptide text is derived from it. [ ]: non-standard residue; d: D form. The star is where a group is joined. Palmitoyl = CCCCCCCCCCCCCCCC(=O)*; βAla = NCCC(=O)O

As a reminder, the EC50 is the concentration giving half of the maximal effect. As to `CCCCCCCCCCCCCCCC(=O)NCCCC[C@H](NC(=O)CCNC(=O)[C@H](CCCCN)NC(=O)[C@H](CCCCN)NC(=O)[C@H](CCC(N)=O)NC(=O)[C@@H](NC(=O)[C@H](CCC(=O)O)NC(=O)[C@H](CCC(=O)O)NC(=O)[C@@H](NC(=O)[C@H](CCCCN)NC(=O)[C@H](CCCCN)NC(=O)[C@H](CCC(N)=O)NC(=O)[C@@H](NC(=O)[C@H](CCC(=O)O)NC(=O)[C@H](CCC(=O)O)NC(=O)[C@@H](NC(=O)[C@H](CCCCN)NC(=O)[C@H](CCCCN)NC(=O)[C@H](CCC(N)=O)NC(=O)[C@@H](NC(=O)[C@H](CCC(=O)O)NC(=O)[C@H](CCC(=O)O)NC(=O)[C@@H](NC(=O)[C@H](CCCCN)NC(=O)[C@H](CCCCN)NC(=O)[C@H](CCC(N)=O)NC(=O)[C@@H](NC(=O)[C@H](CCC(=O)O)NC(=O)[C@H](CCC(=O)O)NC(=O)[C@@H](NC(=O)[C@H](CCCCN)NC(=O)[C@H](CCCCN)NC(=O)[C@H](CCC(N)=O)NC(=O)[C@@H](NC(=O)[C@H](CCC(=O)O)NC(=O)[C@H](CCC(=O)O)NC(=O)[C@@H](NC(C)=O)[C@@H](C)CC)[C@@H](C)CC)[C@@H](C)CC)[C@@H](C)CC)[C@@H](C)CC)[C@@H](C)CC)[C@@H](C)CC)[C@@H](C)CC)[C@@H](C)CC)[C@@H](C)CC)C(N)=O` (Ac-IEEIQKKIEEIQKKIEEIQKKIEEIQKKIEEIQKK[βAla]K(Palmitoyl)-NH2), the figures for the EC50 (with Influenza A virus [1]; in experiment [5]) were 700 nM and 110 nM, respectively. Also, the inhibition entry with Influenza A virus [2] was “inactive”. The result (in the experiment with Influenza A virus [3]; in experiment [4]) was Active.

For the origin of these results see ChEMBL document CHEMBL4196194, “De Novo Design of α-Helical Lipopeptides Targeting Viral Fusion Proteins: A Promising Strategy for Relatively Broad-Spectrum Antiviral Drug Discovery” (J Med Chem, 2018).
